Measurements published in ChEMBL document CHEMBL1147785, “Novel peptidomimetic cysteine protease inhibitors as potential antimalarial agents” (J Med Chem, 2006).
Activity calls are given as the source filed them. No cut-off for these calls is given here. Residues, ends and D or L forms follow the SMILES beside them. *: point of attachment. Cbz = O=C(OCc1ccccc1)*

What was measured:
Caspase-6 (Homo sapiens) = target: T1, Caspase-6 (Homo sapiens) (UniProt P55212); assay: Inhibition of human recombinant caspase6 upto 50 uM
T1 sequence (whole entry): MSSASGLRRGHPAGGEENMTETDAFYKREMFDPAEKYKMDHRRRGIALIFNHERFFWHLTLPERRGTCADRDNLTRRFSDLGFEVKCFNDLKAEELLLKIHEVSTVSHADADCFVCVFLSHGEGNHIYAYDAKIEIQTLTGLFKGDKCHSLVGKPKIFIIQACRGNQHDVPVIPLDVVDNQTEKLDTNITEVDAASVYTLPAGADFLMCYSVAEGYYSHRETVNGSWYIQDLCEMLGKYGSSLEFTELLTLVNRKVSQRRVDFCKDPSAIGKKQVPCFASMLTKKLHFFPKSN

Falcipain 2 = target: T2, Falcipain 2 (Plasmodium falciparum, UniProt Q9N6S8); assay: Inhibition of Plasmodium falciparum recombinant FP2A fused with maltose binding protein
T2 sequence (Q9N6S8 whole entry): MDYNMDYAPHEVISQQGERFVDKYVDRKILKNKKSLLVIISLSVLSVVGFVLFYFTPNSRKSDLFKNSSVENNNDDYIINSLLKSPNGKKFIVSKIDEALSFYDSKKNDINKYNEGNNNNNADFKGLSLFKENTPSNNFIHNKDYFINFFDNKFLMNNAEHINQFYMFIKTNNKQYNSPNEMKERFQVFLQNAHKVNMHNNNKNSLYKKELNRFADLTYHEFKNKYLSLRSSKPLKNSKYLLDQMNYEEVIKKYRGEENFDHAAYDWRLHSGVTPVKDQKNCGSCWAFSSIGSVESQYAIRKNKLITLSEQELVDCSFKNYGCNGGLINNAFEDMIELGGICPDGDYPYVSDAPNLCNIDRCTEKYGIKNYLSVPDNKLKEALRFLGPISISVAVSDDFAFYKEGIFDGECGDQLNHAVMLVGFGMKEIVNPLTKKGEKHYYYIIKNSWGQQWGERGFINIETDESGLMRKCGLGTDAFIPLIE
How it was run: (§1)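 Recombinant enzyme expressed in E. coli as a maltose binding protein fusion. Fluorescence assay using the fluorogenic substrate Z-Leu-Arg-AMC, with inhibitor at various concentrations. Hydrolysis rate was compared with DMSO-only negative controls and with positive controls containing a standard papain-family cysteine protease aldehyde inhibitor. Results are given as IC50.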

Falcipain 2B = target: T3, Falcipain 2B (Plasmodium falciparum, UniProt Q3HTL5); assay: Inhibition of Plasmodium falciparum recombinant FP2B fused with maltose binding protein; how it was run: as §1
T3 sequence (Q3HTL5 whole entry): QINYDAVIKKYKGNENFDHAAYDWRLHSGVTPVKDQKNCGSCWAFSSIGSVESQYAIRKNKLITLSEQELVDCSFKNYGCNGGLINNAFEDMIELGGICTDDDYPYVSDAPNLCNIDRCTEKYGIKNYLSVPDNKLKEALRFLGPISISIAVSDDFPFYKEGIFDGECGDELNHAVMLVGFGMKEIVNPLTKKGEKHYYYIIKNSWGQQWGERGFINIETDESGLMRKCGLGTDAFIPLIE

Caspase-7 (Homo sapiens) = target: T4, Caspase-7 (Homo sapiens) (UniProt P55210); assay: Inhibition of human recombinant caspase7 upto 50 uM
T4 sequence (whole entry): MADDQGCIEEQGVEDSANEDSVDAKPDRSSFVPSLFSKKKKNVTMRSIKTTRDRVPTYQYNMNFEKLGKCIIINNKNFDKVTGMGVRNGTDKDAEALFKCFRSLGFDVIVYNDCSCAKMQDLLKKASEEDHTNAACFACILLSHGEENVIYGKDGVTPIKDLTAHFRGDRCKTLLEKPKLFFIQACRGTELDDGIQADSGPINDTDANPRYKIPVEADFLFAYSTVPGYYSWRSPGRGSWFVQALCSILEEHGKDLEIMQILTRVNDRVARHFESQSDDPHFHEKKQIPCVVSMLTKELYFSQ

Caspase-8 (Homo sapiens) = Caspase-8 (Homo sapiens) (UniProt Q14790); assay: Inhibition of human recombinant caspase8 upto 50 uM
Chain of Caspase-8 (Homo sapiens) (Q14790 217-374 limits assumed): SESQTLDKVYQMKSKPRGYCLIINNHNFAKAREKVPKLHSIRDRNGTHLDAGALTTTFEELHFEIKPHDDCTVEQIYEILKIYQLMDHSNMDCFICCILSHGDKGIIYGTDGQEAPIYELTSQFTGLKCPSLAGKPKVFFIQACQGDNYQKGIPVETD
Chain of Caspase-8 (Homo sapiens) (Q14790 385-479 limits assumed): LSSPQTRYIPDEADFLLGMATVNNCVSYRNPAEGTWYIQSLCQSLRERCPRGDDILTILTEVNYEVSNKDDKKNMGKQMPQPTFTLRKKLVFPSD

SMILES	Activity (Caspase-6 (Homo sapiens))	IC50 (Falcipain 2)	IC50 (Falcipain 2B)	Activity (Caspase-7 (Homo sapiens))	Activity (Caspase-8 (Homo sapiens))
O=C(CN1C(=O)[C@@H](COC(=O)Nc2ccc(F)cc2)N=C(c2ccccc2)c2ccccc21)N[C@H]1CC(=O)OC1O (stereo not given in full)	inactive	16.3 µM	12 µM	inactive	inactive
COc1ccc(NC(=O)OC[C@H]2N=C(c3ccccc3)c3ccccc3N(CC(=O)N[C@H]3CC(=O)OC3O)C2=O)cc1 (stereo not given in full)	inactive	8.79 µM	14 µM	inactive	inactive
O=C(CN1C(=O)[C@@H](COC(=O)Nc2ccc(Cl)cc2C(F)(F)F)N=C(c2ccccc2)c2ccccc21)N[C@H]1CC(=O)OC1O (stereo not given in full)	inactive	8.68 µM	25.9 µM	inactive	inactive
O=C(CN1C(=O)[C@@H](COC(=O)Nc2ccc(Cl)cc2)N=C(c2ccccc2)c2ccccc21)N[C@H]1CC(=O)OC1O (stereo not given in full)	inactive	15 µM	9.53 µM	inactive	inactive
O=C(CN1C(=O)[C@@H](COC(=O)Nc2cccc3ccccc23)N=C(c2ccccc2)c2ccccc21)N[C@H]1CC(=O)OC1O (stereo not given in full)	inactive	11.2 µM	17.9 µM	inactive	inactive
O=C(CN1C(=O)[C@@H](COC(=O)Nc2ccc(F)cc2F)N=C(c2ccccc2)c2ccccc21)N[C@H]1CC(=O)OC1O (stereo not given in full)	inactive	13.5 µM	14.7 µM	inactive	inactive
CC(C)[C@H](NC(=O)OCc1ccccc1)C(=O)N[C@H](C=O)Cc1ccccc1 (Cbz-Val-Phe-aldehyde)	inactive	5 µM	5 µM	inactive	inactive
O=C(CN1C(=O)[C@@H](COC(=O)Nc2c(F)cc(F)cc2Br)N=C(c2ccccc2)c2ccccc21)N[C@H]1CC(=O)OC1O (stereo not given in full)	inactive	19.2 µM	21.4 µM	inactive	inactive
O=C(CN1C(=O)[C@H](COC(=O)Nc2ccc(Cl)cc2C(F)(F)F)N=C(c2ccccc2)c2ccccc21)N[C@H]1CC(=O)OC1O (stereo not given in full)	inactive	10.3 µM	19.3 µM	inactive	inactive
Cc1cc(Cl)ccc1NC(=O)OC[C@H]1N=C(c2ccccc2)c2ccccc2N(CC(=O)N[C@H]2CC(=O)OC2O)C1=O (stereo not given in full)	inactive	8.25 µM	11.2 µM	inactive	inactive
O=C(CN1C(=O)[C@@H](COC(=O)Nc2ccccc2)N=C(c2ccccc2)c2ccccc21)N[C@H]1CC(=O)OC1O (stereo not given in full)	inactive	21.5 µM	19.8 µM	inactive	inactive
